# Reference: ChEMBL document CHEMBL1158684, “Cicadapeptins I and II: new Aib-containing peptides from the entomopathogenic fungus Cordyceps heteropoda” (2005)
# Activity calls are given as the source filed them. The rule behind the calls is not given here. Where a SMILES comes first, the peptide text is derived from it. [ ]: non-standard residue; d: D form. The star is where a group is joined. Hyp = O=C(O)[C@@H]1C[C@@H](O)CN1; Decanoyl = CCCCCCCCCC(=O)*; X1 = CC(C)C[C@@H](CN)N*; Aib = CC(C)(N)C(=O)O
# How the values were obtained:
# [1] = test system: Escherichia coli; assay: Antimicrobial activity against Escherichia coli at 100 ug/disk by disk diffusion assay; assay type: functional; conditions: read-out: IZ
# How it was run: (§1)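 Bacterial targets grown 24 h in nutrient broth. 0.6 mL of culture was spread on 9 cm nutrient agar plates and dried 1 h. Test samples in 10 µL MeOH were applied to 4 mm filter paper disks, air-dried 1 h and placed on the plates. Read-out was the inhibition zone diameter in mm.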
# [2] = test system: Bacillus subtilis; assay: Antimicrobial activity against Bacillus subtilis at 100 ug/disk by disk diffusion assay; assay type: functional; conditions: read-out: IZ; how it was run: as §1
# [3] = test system: Bacillus cereus; assay: Antimicrobial activity against Bacillus cereus at 100 ug/disk by disk diffusion assay; assay type: functional; conditions: read-out: IZ; how it was run: as §1
# [4] = test system: Bacillus cereus; assay: Antimicrobial activity against Bacillus cereus by disk diffusion assay; assay type: functional, organism-based; how it was run: as §1
# [5] = test system: Colletotrichum gloeosporioides; assay: Antimicrobial activity against Colletotrichum gloeosporioides by disk diffusion assay; assay type: functional
# How it was run: (§2)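 Filamentous fungal targets were tested on potato dextrose agar plates spread with 0.6 mL spore suspension (1 × 10^6 spores/mL) and dried 1 h. Samples in 10 µL MeOH were loaded on 4 mm paper disks, air-dried 1 h and laid on the plates. Activity was scored as inhibition zone size in mm.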
# [6] = test system: Bacillus subtilis; assay: Antimicrobial activity against Bacillus subtilis by disk diffusion assay; assay type: functional, organism-based; how it was run: as §1
# [7] = test system: Botrytis cinerea; assay: Antimicrobial activity against Botrytis cinerea by disk diffusion assay; assay type: functional; how it was run: as §2
# [8] = test system: Fusarium oxysporum; assay: Antimicrobial activity against Fusarium oxysporum by disk diffusion assay; assay type: functional; how it was run: as §2
# [9] = test system: Colletotrichum fragariae; assay: Antimicrobial activity against Colletotrichum fragariae by disk diffusion assay; assay type: functional; how it was run: as §2
# [10] = test system: Escherichia coli; assay: Antimicrobial activity against Escherichia coli by disk diffusion assay; assay type: functional, organism-based; how it was run: as §1
# [11] = test system: Bacillus cereus; assay: Antimicrobial activity against Bacillus cereus at 30 ug/disk by disk diffusion assay; assay type: functional; conditions: read-out: IZ; how it was run: as §1
# [12] = test system: Bacillus subtilis; assay: Antimicrobial activity against Bacillus subtilis at 30 ug/disk by disk diffusion assay; assay type: functional; conditions: read-out: IZ; how it was run: as §1
compound,measurement,setting,value
CCCCCCCCCC(=O)N1C[C@H](O)C[C@H]1C(=O)N1C[C@H](O)C[C@H]1C(=O)N[C@H](C(=O)NC(C)(C)C(=O)N[C@@H](CCC(N)=O)C(=O)NC(C)(C)C(=O)N[C@H](C(=O)N[C@H](CN)CC(C)C)[C@@H](C)CC)C(C)C [CICADAPEPTIN II] (Decanoyl-[Hyp][Hyp]V[Aib]Q[Aib]I-X1),zone of inhibition at 100 µg/disc,[1],16 mm
same,zone of inhibition at 100 µg/disc,[2],11 mm
same,zone of inhibition at 100 µg/disc,[3],12 mm
CCCCCCCCCC(=O)N1C[C@H](O)C[C@H]1C(=O)N1C[C@H](O)C[C@H]1C(=O)N[C@H](C(=O)NC(C)(C)C(=O)N[C@@H](CCC(N)=O)C(=O)NC(C)(C)C(=O)N[C@@H](CC(C)C)C(=O)N[C@H](CN)CC(C)C)C(C)C [CICADAPEPTIN I] (Decanoyl-[Hyp][Hyp]V[Aib]Q[Aib]L-X1),zone of inhibition at 100 µg/disc,[1],16 mm
same,zone of inhibition at 100 µg/disc,[2],13 mm
same,zone of inhibition at 100 µg/disc,[3],13 mm
CCCCCCC(=O)CCCCCC/C=C/C[C@@H](O)[C@H](O)[C@@](N)(CO)C(=O)O [MYRIOCIN],Activity,[4],inactive
same,inhibition zone (IZ),[5],8 mm
same,Activity,[6],inactive
same,inhibition zone (IZ),[7],28 mm
same,inhibition zone (IZ),[8],17 mm
same,inhibition zone (IZ),[9],14 mm
same,Activity,[10],inactive
CN(C)[C@@H]1C(O)=C(C(N)=O)C(=O)[C@@]2(O)C(O)=C3C(=O)c4c(O)cccc4[C@@](C)(O)[C@H]3C[C@@H]12 [TETRACYCLINE],zone of inhibition at 30 µg/disc,[11],29 mm
same,zone of inhibition at 30 µg/disc,[12],18 mm
